Data as given in the M2OR odorant receptor database.
Substitutions are numbered along the chain they refer to.

Tests used:
Details in all cases: stereoisomer not certain
OR52I1 (Homo sapiens) = biological target: T1, OR52I1 (Homo sapiens) (UniProt Q8NGK6)
T1 sequence (whole entry): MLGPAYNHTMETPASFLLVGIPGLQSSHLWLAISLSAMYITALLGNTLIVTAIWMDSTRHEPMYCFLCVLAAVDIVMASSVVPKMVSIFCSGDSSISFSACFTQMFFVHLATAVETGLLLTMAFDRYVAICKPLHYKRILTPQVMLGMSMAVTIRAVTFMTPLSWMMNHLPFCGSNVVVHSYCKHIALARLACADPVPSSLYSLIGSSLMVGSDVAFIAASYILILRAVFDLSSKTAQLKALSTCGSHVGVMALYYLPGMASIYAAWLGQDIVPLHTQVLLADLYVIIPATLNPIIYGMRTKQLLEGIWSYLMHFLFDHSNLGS
Method in brief: (§1)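 Transient luciferase assays in mammalian cell lines were common, though methods varied by source. The values come from published papers and their supplementary material, with extra details from the original authors when needed. Responsive refers to a measured signal the original authors judged statistically different from baseline, and non-responsive (inactive) to the remainder.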

OR52I2 (Homo sapiens) = biological target: T2, OR52I2 (Homo sapiens) (UniProt Q8NH67)
T2 sequence (whole entry): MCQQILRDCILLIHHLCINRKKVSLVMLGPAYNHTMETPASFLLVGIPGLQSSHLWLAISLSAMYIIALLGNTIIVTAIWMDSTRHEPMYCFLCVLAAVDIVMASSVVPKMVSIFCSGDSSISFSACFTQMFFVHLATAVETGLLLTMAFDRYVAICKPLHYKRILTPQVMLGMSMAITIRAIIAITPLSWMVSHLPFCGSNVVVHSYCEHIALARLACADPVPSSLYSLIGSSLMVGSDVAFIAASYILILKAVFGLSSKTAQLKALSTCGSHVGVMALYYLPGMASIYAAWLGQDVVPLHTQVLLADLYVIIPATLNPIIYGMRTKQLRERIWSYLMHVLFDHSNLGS
Method in brief: as §1

OR52J3 (Homo sapiens) = OR52J3 (Homo sapiens) (UniProt Q8NH60)
OR52J3 (Homo sapiens), sequence (Q8NH60 whole entry): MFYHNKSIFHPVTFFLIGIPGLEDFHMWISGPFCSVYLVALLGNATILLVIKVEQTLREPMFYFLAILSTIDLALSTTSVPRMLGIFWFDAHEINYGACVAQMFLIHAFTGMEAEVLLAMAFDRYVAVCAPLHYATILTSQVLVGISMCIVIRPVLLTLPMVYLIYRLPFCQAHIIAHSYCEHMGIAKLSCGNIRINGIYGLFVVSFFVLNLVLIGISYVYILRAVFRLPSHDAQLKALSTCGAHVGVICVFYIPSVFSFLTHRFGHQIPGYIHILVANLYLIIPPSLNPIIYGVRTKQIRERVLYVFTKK
Method in brief: as §1

OR52K1 (Homo sapiens) = biological target: T3, OR52K1 (Homo sapiens) (UniProt Q8NGK4)
T3 sequence (whole entry): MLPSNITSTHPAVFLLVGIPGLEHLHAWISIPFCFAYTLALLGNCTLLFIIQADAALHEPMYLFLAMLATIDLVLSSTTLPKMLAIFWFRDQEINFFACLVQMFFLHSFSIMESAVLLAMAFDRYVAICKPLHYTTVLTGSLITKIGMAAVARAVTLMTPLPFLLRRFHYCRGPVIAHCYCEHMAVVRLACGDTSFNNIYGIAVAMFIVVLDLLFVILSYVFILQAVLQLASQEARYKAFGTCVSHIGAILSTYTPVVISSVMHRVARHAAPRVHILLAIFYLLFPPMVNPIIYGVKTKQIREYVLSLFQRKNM
Method in brief: as §1

OR52K2 (Homo sapiens) = biological target: T4, OR52K2 (Homo sapiens) (UniProt Q8NGK3)
T4 sequence (whole entry): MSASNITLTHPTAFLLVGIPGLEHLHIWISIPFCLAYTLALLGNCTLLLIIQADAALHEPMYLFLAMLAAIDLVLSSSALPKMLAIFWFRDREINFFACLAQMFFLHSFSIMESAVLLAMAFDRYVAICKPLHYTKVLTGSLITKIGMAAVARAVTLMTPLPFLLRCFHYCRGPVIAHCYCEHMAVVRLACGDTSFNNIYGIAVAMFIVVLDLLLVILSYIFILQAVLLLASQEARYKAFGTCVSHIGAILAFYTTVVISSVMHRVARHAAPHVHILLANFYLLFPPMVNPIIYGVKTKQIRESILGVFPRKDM
Method in brief: as §1

OR52L1 (Homo sapiens) [1] = biological target: T5, OR52L1 (Homo sapiens) (UniProt Q8NGH7)
T5 sequence (whole entry): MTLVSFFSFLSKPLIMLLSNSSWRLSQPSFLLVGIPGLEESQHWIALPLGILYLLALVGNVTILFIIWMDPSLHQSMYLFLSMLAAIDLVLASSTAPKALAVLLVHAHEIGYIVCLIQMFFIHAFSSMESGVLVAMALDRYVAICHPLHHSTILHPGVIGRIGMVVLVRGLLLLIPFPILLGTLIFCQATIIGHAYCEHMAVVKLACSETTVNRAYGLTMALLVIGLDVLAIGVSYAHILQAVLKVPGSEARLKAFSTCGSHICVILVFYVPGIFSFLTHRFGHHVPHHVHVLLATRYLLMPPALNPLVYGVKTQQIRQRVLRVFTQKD
Method in brief: as §1

OR52M1 (Homo sapiens) = biological target: T6, OR52M1 (Homo sapiens) (UniProt Q8NGK5)
T6 sequence (whole entry): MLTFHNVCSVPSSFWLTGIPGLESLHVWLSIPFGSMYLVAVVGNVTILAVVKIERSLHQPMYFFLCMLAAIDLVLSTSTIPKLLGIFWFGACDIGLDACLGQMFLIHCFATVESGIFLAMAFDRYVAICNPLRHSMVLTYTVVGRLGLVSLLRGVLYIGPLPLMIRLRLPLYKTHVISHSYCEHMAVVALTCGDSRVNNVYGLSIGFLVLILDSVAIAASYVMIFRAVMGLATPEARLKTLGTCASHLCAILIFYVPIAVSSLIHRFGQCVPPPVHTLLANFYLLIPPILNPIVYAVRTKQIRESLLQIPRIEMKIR
Method in brief: as §1

OR52N1 (Homo sapiens) = biological target: T7, OR52N1 (Homo sapiens) (UniProt Q8NH53)
T7 sequence (whole entry): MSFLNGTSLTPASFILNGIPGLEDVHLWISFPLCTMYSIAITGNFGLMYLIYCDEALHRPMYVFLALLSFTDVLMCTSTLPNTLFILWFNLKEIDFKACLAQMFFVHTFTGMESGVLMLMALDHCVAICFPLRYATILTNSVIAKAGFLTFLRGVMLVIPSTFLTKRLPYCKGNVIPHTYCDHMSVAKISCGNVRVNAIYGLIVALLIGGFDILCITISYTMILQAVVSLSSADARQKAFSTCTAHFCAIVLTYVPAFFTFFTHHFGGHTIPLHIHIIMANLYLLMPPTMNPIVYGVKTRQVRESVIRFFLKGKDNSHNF
Method in brief: as §1

OR52N2 (Homo sapiens) = biological target: T8, OR52N2 (Homo sapiens) (UniProt Q8NGI0)
T8 sequence (whole entry): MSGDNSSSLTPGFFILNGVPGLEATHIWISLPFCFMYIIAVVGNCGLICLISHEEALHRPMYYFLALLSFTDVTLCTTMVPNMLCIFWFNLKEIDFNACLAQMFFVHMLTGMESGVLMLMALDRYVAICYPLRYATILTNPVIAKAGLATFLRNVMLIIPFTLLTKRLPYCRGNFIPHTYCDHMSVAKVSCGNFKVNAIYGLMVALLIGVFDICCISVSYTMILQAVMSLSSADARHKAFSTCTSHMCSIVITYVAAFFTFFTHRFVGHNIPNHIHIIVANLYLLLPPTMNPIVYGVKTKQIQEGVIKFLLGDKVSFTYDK
Method in brief: as §1

OR52N4 (Homo sapiens) = biological target: T9, OR52N4 (Homo sapiens) (UniProt Q8NGI2)
T9 sequence (whole entry): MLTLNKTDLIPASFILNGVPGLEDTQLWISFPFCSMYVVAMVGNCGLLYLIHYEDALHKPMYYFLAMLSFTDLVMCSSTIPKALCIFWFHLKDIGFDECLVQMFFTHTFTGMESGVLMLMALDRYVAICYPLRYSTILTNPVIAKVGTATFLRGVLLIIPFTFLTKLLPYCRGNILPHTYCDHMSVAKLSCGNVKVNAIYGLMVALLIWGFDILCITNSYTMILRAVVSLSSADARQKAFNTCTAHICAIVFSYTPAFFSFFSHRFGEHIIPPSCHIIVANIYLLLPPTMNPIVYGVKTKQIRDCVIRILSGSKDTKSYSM
Method in brief: as §1

OR52N5 (Homo sapiens) = biological target: T10, OR52N5 (Homo sapiens) (UniProt Q8NH56)
T10 sequence (whole entry): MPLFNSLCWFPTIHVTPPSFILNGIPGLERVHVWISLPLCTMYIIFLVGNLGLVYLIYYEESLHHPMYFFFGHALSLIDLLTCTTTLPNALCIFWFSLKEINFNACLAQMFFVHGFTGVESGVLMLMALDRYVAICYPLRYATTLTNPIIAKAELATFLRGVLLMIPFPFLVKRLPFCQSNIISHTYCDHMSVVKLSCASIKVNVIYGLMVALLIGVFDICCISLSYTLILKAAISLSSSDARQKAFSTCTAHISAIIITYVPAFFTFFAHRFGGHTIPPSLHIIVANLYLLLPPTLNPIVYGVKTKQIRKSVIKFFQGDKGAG
Method in brief: as §1

OR52R1 (Homo sapiens) = biological target: T11, OR52R1 (Homo sapiens) (UniProt Q8NGF1)
T11 sequence (whole entry): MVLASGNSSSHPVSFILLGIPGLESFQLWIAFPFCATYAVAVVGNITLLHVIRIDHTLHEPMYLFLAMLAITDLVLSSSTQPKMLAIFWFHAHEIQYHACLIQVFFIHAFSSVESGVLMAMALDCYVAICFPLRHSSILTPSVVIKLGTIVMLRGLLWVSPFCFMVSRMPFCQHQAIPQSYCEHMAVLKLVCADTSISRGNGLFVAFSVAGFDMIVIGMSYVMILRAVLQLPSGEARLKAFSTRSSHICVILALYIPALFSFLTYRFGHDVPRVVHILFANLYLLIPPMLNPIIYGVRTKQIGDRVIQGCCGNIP
Method in brief: as §1

OR52W1 (Homo sapiens) = biological target: T12, OR52W1 (Homo sapiens) (UniProt Q6IF63)
T12 sequence (whole entry): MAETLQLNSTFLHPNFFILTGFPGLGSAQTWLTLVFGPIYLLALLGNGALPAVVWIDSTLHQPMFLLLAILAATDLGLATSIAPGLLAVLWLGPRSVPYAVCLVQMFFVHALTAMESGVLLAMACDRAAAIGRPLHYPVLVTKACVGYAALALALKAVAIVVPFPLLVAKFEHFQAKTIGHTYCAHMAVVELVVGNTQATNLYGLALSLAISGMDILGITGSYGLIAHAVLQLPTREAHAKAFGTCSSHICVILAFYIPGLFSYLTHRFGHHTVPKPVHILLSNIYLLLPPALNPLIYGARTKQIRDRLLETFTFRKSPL
Method in brief: as §1

OR56A1 (Homo sapiens) = biological target: T13, OR56A1 (Homo sapiens) (UniProt Q8NGH5)
T13 sequence (whole entry): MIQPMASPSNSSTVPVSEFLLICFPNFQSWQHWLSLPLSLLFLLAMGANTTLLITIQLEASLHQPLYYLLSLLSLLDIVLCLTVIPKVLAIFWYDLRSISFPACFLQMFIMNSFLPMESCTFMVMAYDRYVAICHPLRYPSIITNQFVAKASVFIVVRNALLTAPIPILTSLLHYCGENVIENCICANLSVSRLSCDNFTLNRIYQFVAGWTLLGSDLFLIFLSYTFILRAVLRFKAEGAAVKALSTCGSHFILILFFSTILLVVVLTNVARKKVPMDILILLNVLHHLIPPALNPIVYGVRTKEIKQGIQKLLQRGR
Method in brief: as §1

OR56A3 (Homo sapiens) = biological target: T14, OR56A3 (Homo sapiens) (UniProt Q8NH54)
T14 sequence (whole entry): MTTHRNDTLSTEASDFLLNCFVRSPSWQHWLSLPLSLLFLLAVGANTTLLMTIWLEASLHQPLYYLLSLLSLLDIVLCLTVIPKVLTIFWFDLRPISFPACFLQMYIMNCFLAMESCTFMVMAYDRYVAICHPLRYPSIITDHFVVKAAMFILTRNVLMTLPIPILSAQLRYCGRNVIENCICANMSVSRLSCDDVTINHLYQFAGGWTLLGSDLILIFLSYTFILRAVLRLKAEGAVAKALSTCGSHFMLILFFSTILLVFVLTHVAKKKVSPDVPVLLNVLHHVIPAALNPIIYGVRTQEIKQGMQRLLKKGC
Method in brief: as §1

OR56A5 (Homo sapiens) = biological target: T15, OR56A5 (Homo sapiens) (UniProt P0C7T3)
T15 sequence (whole entry): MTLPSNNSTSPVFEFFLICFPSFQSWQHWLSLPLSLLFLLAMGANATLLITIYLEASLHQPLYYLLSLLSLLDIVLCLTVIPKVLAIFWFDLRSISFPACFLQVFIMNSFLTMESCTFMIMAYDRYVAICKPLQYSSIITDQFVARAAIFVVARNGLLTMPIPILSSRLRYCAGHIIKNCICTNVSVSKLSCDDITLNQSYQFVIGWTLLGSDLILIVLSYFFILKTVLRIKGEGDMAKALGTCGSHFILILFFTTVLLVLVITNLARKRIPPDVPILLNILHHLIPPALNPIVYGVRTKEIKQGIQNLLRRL
Method in brief: as §1

OR56B1 (Homo sapiens) = biological target: T16, OR56B1 (Homo sapiens) (UniProt Q8NGI3)
T16 sequence (whole entry): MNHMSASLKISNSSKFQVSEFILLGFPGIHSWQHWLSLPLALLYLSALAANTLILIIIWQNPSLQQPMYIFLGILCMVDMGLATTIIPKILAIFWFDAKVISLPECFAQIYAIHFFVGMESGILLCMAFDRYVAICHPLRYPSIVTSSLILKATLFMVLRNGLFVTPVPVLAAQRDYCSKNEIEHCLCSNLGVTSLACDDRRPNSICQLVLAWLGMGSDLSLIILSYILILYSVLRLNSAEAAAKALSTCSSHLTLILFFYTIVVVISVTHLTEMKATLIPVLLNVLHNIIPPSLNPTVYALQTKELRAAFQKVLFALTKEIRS
Method in brief: as §1

OR52L1 (Homo sapiens) [2] = biological target: T17, OR52L1 (Homo sapiens) (UniProt Q8NGH7); remark: listed apart in the source
T17 sequence (whole entry): T5 sequence (whole entry) with R140C, R161C, T183K, R297W
Method in brief: as §1

OR52Z1P (Homo sapiens) = OR52Z1P (Homo sapiens) (UniProt P0C646)
OR52Z1P (Homo sapiens), sequence (P0C646 whole entry): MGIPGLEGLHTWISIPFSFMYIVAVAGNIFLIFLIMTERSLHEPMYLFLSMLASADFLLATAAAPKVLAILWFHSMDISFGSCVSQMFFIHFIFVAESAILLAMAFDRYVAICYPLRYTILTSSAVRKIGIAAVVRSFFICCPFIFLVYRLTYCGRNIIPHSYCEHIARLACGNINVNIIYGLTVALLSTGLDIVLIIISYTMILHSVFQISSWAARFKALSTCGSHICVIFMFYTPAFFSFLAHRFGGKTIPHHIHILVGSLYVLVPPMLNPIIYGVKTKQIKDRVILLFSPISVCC
Method in brief: as §1

OR56A4 (Homo sapiens) = biological target: T18, OR56A4 (Homo sapiens) (UniProt Q8NGH8)
T18 sequence (whole entry): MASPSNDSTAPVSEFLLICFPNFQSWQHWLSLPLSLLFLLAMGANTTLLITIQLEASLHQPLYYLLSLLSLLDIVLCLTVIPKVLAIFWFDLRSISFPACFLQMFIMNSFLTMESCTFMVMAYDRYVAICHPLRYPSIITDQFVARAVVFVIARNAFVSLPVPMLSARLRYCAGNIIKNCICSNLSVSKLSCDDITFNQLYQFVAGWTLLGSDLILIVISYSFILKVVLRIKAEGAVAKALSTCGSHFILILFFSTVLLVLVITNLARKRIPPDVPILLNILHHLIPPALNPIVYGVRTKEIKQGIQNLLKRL
Method in brief: as §1

Measured: odorant receptor agonist call

CCCC(S)CCOC(C)=O (stereo unspecified)
not listed: OR52L1 (Homo sapiens) [2] | OR52Z1P (Homo sapiens) | OR56A4 (Homo sapiens)
inactive: all other assays above

CC1CCCCCCCCCCCCC(=O)C1 (stereo unspecified)
not listed: OR52L1 (Homo sapiens) [1]
inactive: all other assays above
